The results in this text go back to ChEMBL document CHEMBL2331216, “Synthesis and biological activities of a new class of heat shock protein 90 inhibitors, designed by energy-based pharmacophore virtual screening” (J Med Chem, 2013).

The term GI50 denotes the concentration that inhibits growth by half. Usually EC50 stands for the concentration that produces a half-maximal response.

Activity calls are given as the source filed them. Where only a bound is given, the exact number is not on record here.

Assay [1] concerns SF-295. The assay can be described thus: Antiproliferative activity against human SF295 cells after 48 hrs by sulforhodamine B assay. Format: functional. As to conditions: SF-295, 48 h. The gist of the method:
(§1)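 Compounds run through the NCI DTP screen on its full human tumour cell line panels. Those that passed the selection criteria were tested twice in the five-dose concentration format. The MG_MID for each experiment is the arithmetic mean over all cell lines tested.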
On the technique in general: Sulforhodamine B stains cellular protein and so reports cell mass.

Assay [2] can be described thus: Antiproliferative activity against human ovarian cancer cells after 48 hrs by sulforhodamine B assay. As to conditions: Cancer cell lines. Format: functional. The essentials:
as §1

The nature of assay [3]: Antiproliferative activity against human breast cancer cells after 48 hrs by sulforhodamine B assay. Format: functional. The following applies: Cancer cell lines. The essentials:
as §1

Assay [4] has as its system MCF7. Kind of assay: Cell cycle arrest in human MCF7 cells assessed as accumulation at sub G0/G1 phase at 0.548 uM after 48 hrs by propidium iodide staining-based FACS flow cytometric analysis. The class given is functional. The essentials: (§2)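 Cells were collected and DNA stained with propidium iodide. Flow cytometry gave the cell cycle phase distribution against untreated controls. Values are mean ± SD of three independent experiments.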
For orientation: In flow cytometry, cells or beads pass a laser one at a time.

Assay [5] deals with MCF7. The assay can be described thus: Cell cycle arrest in human MCF7 cells assessed as decrease in S phase cells at 0.548 uM after 24 hrs by propidium iodide staining-based FACS flow cytometric analysis (reference value: 11 %). Format: functional. Set-up: scale not given: the % may be the effect or the level left. The gist of the method:
as §2

A short description of assay [6]: Antiproliferative activity against human non-small cell lung cancer cells after 48 hrs by sulforhodamine B assay. Format: functional. The following applies: Cancer cell lines. The gist of the method: as §1
For assay [7], the target named is T1, Heat shock protein HSP90 (Homo sapiens, UniProt P07900+P08238). Kind of assay: Inhibition of Hsp90 in human MCF7 cells assessed as decrease in ErbB2 level after 24 hrs by Western blotting analysis. Format: cell-based. The essentials: (§3)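 Total cellular extracts were analysed by Western blot for Cdk4, c-Raf, ErbB2 and Hsp72, with β-actin as the loading control.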

Assay [8] deals with T1, Heat shock protein HSP90. Kind of assay: Inhibition of Hsp90 in human MCF7 cells assessed as decrease in Cdk4 level after 24 hrs by Western blotting analysis. Format: cell-based. The gist of the method: as §3
A short description of assay [9]: Antiproliferative activity against human leukemia cells after 48 hrs by sulforhodamine B assay. The class given is functional. The following applies: Leukemia cell. The essentials:
as §1

Assay [10] concerns MCF7. The assay can be described thus: Antitumor activity in human MCF7 cells assessed as induction of necrosis after 24 hrs by LDH assay. The class given is functional, cell-based.
Assay [11] concerns MCF7. The assay can be described thus: Cell cycle arrest in human MCF7 cells assessed as decrease in G0/G1 phase cells at 0.548 uM after 24 hrs by propidium iodide staining-based FACS flow cytometric analysis (reference value: 65 %). The class given is functional. The arrangement: scale not given: the % may be the effect or the level left. The essentials: as §2
Assay [12] concerns MCF7. The assay can be described thus: Cell cycle arrest in human MCF7 cells assessed as increase in G2/M phase cells at 0.548 uM after 24 hrs by propidium iodide staining-based FACS flow cytometric analysis (reference value: 24 %). Format: functional. The essentials: as §2
Assay [13] addresses T1, Heat shock protein HSP90. Kind of assay: Inhibition of Hsp90 in human MCF7 cells assessed as decrease in cRAF level at 0.5 to 2 fold GI50 after 24 hrs by Western blotting analysis. The class given is cell-based. The essentials: as §3
For orientation: In western blotting, separated proteins are transferred to a membrane and probed.

Assay [14] has as its system MCF7. Kind of assay: Cell cycle arrest in human MCF7 cells assessed as decrease in G2/M phase cells at 0.548 uM after 48 hrs by propidium iodide staining-based FACS flow cytometric analysis. The class given is functional. The essentials: as §2
Assay [15] in a line: Antiproliferative activity against human renal cancer cells after 48 hrs by sulforhodamine B assay. The class given is functional. The following applies: Cancer cell lines. The essentials: as §1
A short description of assay [16]: Antiproliferative activity against human prostate cancer cells after 48 hrs by sulforhodamine B assay. Format: functional. As to conditions: Cancer cell lines. The gist of the method:
as §1

In assay [17] the test system is MCF7. The assay can be described thus: Cell cycle arrest in human MCF7 cells assessed as decrease in G0/G1 phase cells at 0.548 uM after 48 hrs by propidium iodide staining-based FACS flow cytometric analysis. Format: functional. The essentials:
as §2

Assay [18] relates to MCF7. The assay can be described thus: Cell cycle arrest in human MCF7 cells assessed as accumulation at G2/M phase after 24 hrs by propidium iodide staining-based FACS flow cytometric analysis. The class given is functional. The essentials:
as §2

Assay [19] relates to MCF7. Kind of assay: Cell cycle arrest in human MCF7 cells assessed as decrease in S phase cells at 0.548 uM after 48 hrs by propidium iodide staining-based FACS flow cytometric analysis. Format: functional. The gist of the method:
as §2

The nature of assay [20]: Antiproliferative activity against human colon cancer cells after 48 hrs by sulforhodamine B assay. The class given is functional. As to conditions: Cancer cell lines. The gist of the method: as §1
Assay [21] can be described thus: Antiproliferative activity against human melanoma cells after 48 hrs by sulforhodamine B assay. The class given is functional. The following applies: Melanoma cell. The gist of the method:
as §1

In assay [22] the target is T1, Heat shock protein HSP90. Kind of assay: Inhibition of Hsp90 in human MCF7 cells assessed as upregulation of Hsp72 at 0.5 to 2 fold GI50 after 24 hrs by Western blotting analysis. Format: cell-based. The gist of the method:
as §3

Assay [23] deals with T1, Heat shock protein HSP90. Kind of assay: Inhibition of biotinylated geldanamycin binding to human recombinant Hsp90 ATP binding domain after 60 mins by fluorescence assay. Format: protein assay.
Assay [24] concerns the target T1, Heat shock protein HSP90. Kind of assay: Inhibition of Hsp90 in human MCF7 cells assessed as decrease in Cdk4 level at 0.5 to 2 fold GI50 after 24 hrs by Western blotting analysis. The class given is cell-based. The essentials:
as §3

For assay [25], the target named is T1, Heat shock protein HSP90. Kind of assay: Inhibition of Hsp90 in human MCF7 cells assessed as decrease in cRAF level after 24 hrs by Western blotting analysis. Format: cell-based. The gist of the method: as §3
Assay [26] concerns NCI-H522. Kind of assay: Antiproliferative activity against human NCI-H522 cells after 48 hrs by sulforhodamine B assay. The class given is functional. As to conditions: NCI-H522, 48 h. The gist of the method: as §1
A short description of assay [27]: Antiproliferative activity against human CNS cancer cells after 48 hrs by sulforhodamine B assay. Format: functional. As to conditions: Cancer cell lines. The gist of the method:
as §1

Assay [28] addresses T1, Heat shock protein HSP90. The assay can be described thus: Inhibition of Hsp90 in human MCF7 cells assessed as decrease in ErbB2 level at 0.5 to 2 fold GI50 after 24 hrs by Western blotting analysis. The class given is cell-based. The essentials: as §3

For the molecule `COc1cccc(-c2cc(-c3cccc(NS(C)(=O)=O)c3)nc(N)c2C#N)c1O`, the GI50 in assay [1] came out at 43 nM; in assay [2] it was 210 nM; in [3] it was 260 nM; in [6], 250 nM; in assay [9], 140 nM; in assay [15], 290 nM. In addition, the concentration for 50% growth inhibition (GI50) in assay [16] amounted to 130 nM; in [20] it was 150 nM; in assay [21], 120 nM; in assay [26] it was 24 nM; in assay [27], 160 nM. The outcome in [4], in assay [10], in assay [14], in assay [17] and in assay [19] was Active. The Activity in [5] was 7%; in assay [11] it was 40%; in assay [12], 53%; in [18], “Dose-dependent effect”. The inhibition result in assay [7], in [8] and in assay [25] was “Dose-dependent effect” in each case. Further, the inhibition entry in [13], in [22], in assay [24] and in [28] was “Active” in each case. Further, the EC50 in [23] came to 252 nM.

Regarding `CS(=O)(=O)Nc1cccc(-c2cc(-c3cccc(F)c3)c(C#N)c(N)n2)c1`, in [23], the 50% effective concentration (EC50) is listed as greater than 10000 nM.

Consider `COc1ccccc1-c1cc(-c2cccc(NS(C)(=O)=O)c2)nc(N)c1C#N`, for which the EC50 in assay [23] came out at 634 nM.

For the molecule `COc1ccc(-c2cc(-c3cccc(NS(C)(=O)=O)c3)nc(N)c2C#N)cc1`, the concentration for 50% growth inhibition (GI50) is 220 nM in [2]; 140 nM in [3]; 130 nM in assay [6]; 100 nM in [9]; 130 nM in [15]; 130 nM in assay [16]. Moreover, the values for the GI50 in assay [20], in assay [21] and in assay [27] were 100 nM, 80 nM and 80 nM, respectively. Further, the EC50 in [23] is on record as 541 nM.

For the molecule `COc1ccc(-c2cc(-c3cccc(NS(C)(=O)=O)c3)nc(N)c2C#N)cc1OC`, the EC50 in assay [23] came out at 867 nM.

Turning to `CN(C)c1ccc(-c2cc(-c3cccc(NS(C)(=O)=O)c3)nc(N)c2C#N)cc1`, the concentration for 50% growth inhibition (GI50) in [2] turned out to be 80 nM; in assay [3], 100 nM; in assay [6], 60 nM; in [9] it was 40 nM; in assay [15], 50 nM; in [16], 30 nM. Also, the figures for the GI50 in assay [20], in assay [21] and in assay [27] were 40 nM, 60 nM and 40 nM, respectively. Further, the concentration giving a half-maximal response (EC50) in assay [23] worked out at 371 nM.

Take `COc1cccc(-c2cc(-c3cccc(NS(C)(=O)=O)c3)nc(N)c2C#N)c1`: the EC50 in [23] is greater than 10000 nM.

As for `CS(=O)(=O)Nc1cccc(-c2cc(-c3ccccc3Br)c(C#N)c(N)n2)c1`, in [23], the concentration for a half-maximal effect (EC50) is greater than 10000 nM.

Turning to `CS(=O)(=O)Nc1cccc(-c2cc(-c3ccccc3Cl)c(C#N)c(N)n2)c1`, the GI50 in assay [2] is 980 nM; in assay [3], 460 nM; in assay [6], 1100 nM; in assay [9], 580 nM; in [15] it was 660 nM; in assay [16] it was 780 nM. In addition, the 50% growth inhibitory concentration (GI50) was determined as 550 nM in assay [20], 660 nM in assay [21] and 510 nM in assay [27]. Also, in [23], the 50% effective concentration (EC50) turned out to be 950 nM.

As for `CS(=O)(=O)Nc1cccc(-c2cc(-c3ccc(O)cc3)c(C#N)c(N)n2)c1`, in assay [23], the 50% effective concentration (EC50) is on record as greater than 10000 nM.

In the case of `CCN(CC)c1ccc(-c2cc(-c3cccc(NS(C)(=O)=O)c3)nc(N)c2C#N)cc1`, in [23], the EC50 is on record as 783 nM.
